Test results as given in ChEMBL document CHEMBL1156077, “Piperazinyl-glutamate-pyrimidines as potent P2Y12 antagonists for inhibition of platelet aggregation” (Bioorg Med Chem Lett, 2009).

What was measured:
[1] = Selectivity for human P2Y12 receptor over P2Y1
P2Y purinoceptor 12 [2] = molecular target: T1, P2Y purinoceptor 12 (Homo sapiens, UniProt Q9H244); experiment: Binding affinity at human recombinant P2Y12 receptor expressed in CHO cells by radioligand binding assay; type: cell-based
Outline: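 Washed membranes from CHO cells transfected with synthetic human P2Y12 gene. Compounds as 7-point threefold dilutions, triplicate, 1 h at room temperature. Nonspecific binding defined with 300 nM 2-MeSADP. Filtered, washed with ice-cold Tris pH 7.4. Single-site fit; IC50 converted to Ki by Cheng–Prusoff, geometric mean of n≥2.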

[3] = Selectivity for human P2Y12 receptor over P2Y13
P2Y purinoceptor 12 [4] = molecular target: T1, P2Y purinoceptor 12; experiment: Ratio of compound IC50 to thienopyrimidine IC50 for P2Y12 receptor in human platelet rich plasma assessed as inhibition of ADP-induced platelet aggregation by light transmission aggregometry
Outline: (§1)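 Human platelet-rich plasma was pre-incubated 5 min at 37 °C with compound across seven concentrations (10 down to 0.156). Aggregation was started with ADP (20, final) and followed by light transmission at 626 nm for 15 min at 37 °C. Duplicate concentration-response data were read at the 15-min end-point. IC50 was divided by the IC50 of the thienopyrimidine reference run on the same plate.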

P2Y purinoceptor 12 [5] = molecular target: T1, P2Y purinoceptor 12; experiment: Ratio of compound IC50 to AZD-6140 IC50 for P2Y12 receptor in human platelet rich plasma assessed as inhibition of ADP-induced platelet aggregation by light transmission aggregometry
Outline: as §1, with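 “AZD-6140” for “the thienopyrimidine reference”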

T1 sequence (Q9H244 whole entry): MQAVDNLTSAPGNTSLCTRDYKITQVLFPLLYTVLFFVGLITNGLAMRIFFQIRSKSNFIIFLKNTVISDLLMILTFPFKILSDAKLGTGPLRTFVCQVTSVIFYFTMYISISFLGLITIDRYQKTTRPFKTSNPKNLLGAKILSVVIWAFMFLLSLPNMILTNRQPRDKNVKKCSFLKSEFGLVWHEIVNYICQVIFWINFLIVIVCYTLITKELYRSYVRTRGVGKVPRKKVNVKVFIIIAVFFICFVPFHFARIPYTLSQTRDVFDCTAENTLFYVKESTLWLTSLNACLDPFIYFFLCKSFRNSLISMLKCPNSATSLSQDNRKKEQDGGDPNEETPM

Compound | fold change (FC) [1] | Ki (P2Y purinoceptor 12 [2]) [nM] | fold change (FC) [3] | Ratio IC50 (P2Y purinoceptor 12 [4]) | Ratio IC50 (P2Y purinoceptor 12 [5])
CCCCCOC(=O)N1CCN(C(=O)[C@H](CCC(=O)O)NC(=O)c2nc(NCC3CCNC3)cc(-c3ccccc3)n2)CC1 (stereo not given in full) | > 340 | 19 | > 340 | – | –
CCCCCOC(=O)N1CCN(C(=O)[C@H](CCC(=O)O)NC(=O)c2nc(-c3ccccc3)cc(N3CCOCC3)n2)CC1 | > 340 | 11 | > 340 | – | –
CCCCCOC(=O)N1CCN(C(=O)[C@H](CCC(=O)O)NC(=O)c2cc(N3CCC(CCN4CCCC4)CC3)nc(-c3ccccc3)n2)CC1 | > 340 | 2.1 | > 340 | 0.1 | 0.5
CCCCCOC(=O)N1CCN(C(=O)[C@H](CCC(=O)O)NC(=O)c2nc(-c3ccccc3)cc(N3CCC(C(N)=O)CC3)n2)CC1 | > 340 | 3.5 | > 340 | 0.4 | 1.9
CCCCCOC(=O)N1CCN(C(=O)[C@H](CCC(=O)O)NC(=O)c2cc(OCCOC)nc(-c3ccccc3)n2)CC1 | > 340 | 1.2 | > 340 | 1.2 | 8.8
CCCCCOC(=O)N1CCN(C(=O)[C@H](CCC(=O)O)NC(=O)c2nc(-c3ccccc3)cc(N3CCN(C)CC3)n2)CC1 | > 340 | 11 | > 340 | 1.8 | 8.1
CCCCCOC(=O)N1CCN(C(=O)[C@H](CCC(=O)O)NC(=O)c2nc(-c3ccccc3)cc(N3CCC(CCN)CC3)n2)CC1 | > 340 | 3 | > 340 | 0.4 | 1.9
CCCCOC(=O)N1CCN(C(=O)[C@H](CCC(=O)O)NC(=O)c2cc(OCC3CCCO3)nc(-c3ccccc3)n2)CC1 (stereo not given in full) | > 340 | 55 | > 340 | 1.4 | 3.8
CCCCCOC(=O)N1CCN(C(=O)[C@H](CCC(=O)O)NC(=O)c2nc(NCCCN(C)C)cc(-c3ccccc3)n2)CC1 | > 340 | 38 | > 340 | – | –
CCCCOC(=O)N1CCN(C(=O)[C@H](CCC(=O)O)NC(=O)c2cc(N3CCC(C(=O)N4CCCC4)CC3)nc(-c3ccccc3)n2)CC1 | > 340 | 0.7 | > 340 | 0.08 | 0.4
CCCCCOC(=O)N1CCN(C(=O)[C@H](CCC(=O)O)NC(=O)c2cc(OCCN(CC)CC)nc(-c3ccccc3)n2)CC1 | > 340 | 27 | > 340 | 2.4 | 17
CCCCCOC(=O)N1CCN(C(=O)[C@H](CCC(=O)O)NC(=O)c2nc(-c3ccccc3)cc(N3CCNCC3)n2)CC1 | > 340 | 22 | > 340 | 1.1 | 6
CCCCOC(=O)N1CCN(C(=O)[C@H](CCC(=O)O)NC(=O)c2cc(OCCN(CC)CC)nc(-c3ccccc3)n2)CC1 | > 340 | 72 | > 340 | 1.1 | 4.3
CCCCCOC(=O)N1CCN(C(=O)[C@H](CCC(=O)O)NC(=O)c2nc(OCCOC)cc(-c3ccccc3)n2)CC1 | > 340 | 1.2 | > 340 | – | –
CCCCCOC(=O)N1CCN(C(=O)[C@H](CCC(=O)O)NC(=O)c2cc(N3CCC(N4CCOCC4)CC3)nc(-c3ccccc3)n2)CC1 | > 340 | 2.9 | > 340 | 0.2 | 0.7
CCCCCOC(=O)N1CCN(C(=O)[C@H](CCC(=O)O)NC(=O)c2nc(-c3ccccc3)cc(N3CCN(C(=O)N(C)C)CC3)n2)CC1 | > 340 | 14 | > 340 | – | –
CCCCOC(=O)N1CCN(C(=O)[C@H](CCC(=O)O)NC(=O)c2cc(N3CCC(N4CCCC4)CC3)nc(-c3ccccc3)n2)CC1 | – | 1.7 | – | 0.2 | 0.8
CCCCCOC(=O)N1CCN(C(=O)[C@H](CCC(=O)O)NC(=O)c2nc(-c3ccccc3)cc(N3CCC(CCOC)CC3)n2)CC1 | > 340 | 8.4 | > 340 | – | –
CCCCCOC(=O)N1CCN(C(=O)[C@H](CCC(=O)O)NC(=O)c2nc(-c3ccccc3)cc(N3CCC(COCCOC)CC3)n2)CC1 | > 340 | 8.1 | > 340 | – | –
CCCCCOC(=O)N1CCN(C(=O)[C@H](CCC(=O)O)NC(=O)c2nc(NCCOC)cc(-c3ccccc3)n2)CC1 | > 340 | 5.2 | > 340 | – | –
CCCCCOC(=O)N1CCN(C(=O)[C@H](CCC(=O)O)NC(=O)c2nc(-c3ccccc3)cc(N3CCC(OCCO)CC3)n2)CC1 | > 340 | 10 | > 340 | – | –
CCCCCOC(=O)N1CCN(C(=O)[C@H](CCC(=O)O)NC(=O)c2nc(OCCN(CC)CC)cc(-c3ccccc3)n2)CC1 | > 340 | 184 | > 340 | – | –
CCCCOC(=O)N1CCN(C(=O)[C@H](CCC(=O)O)NC(=O)c2cc(OC(CC)C(=O)N(CC)CC)nc(-c3ccccc3)n2)CC1 (stereo not given in full) | > 340 | 123 | > 340 | – | –

Results, then the compound that gave them:

fold change (FC) [1] | Ki (P2Y purinoceptor 12 [2]) [nM] | fold change (FC) [3] | Ratio IC50 (P2Y purinoceptor 12 [4]) | Ratio IC50 (P2Y purinoceptor 12 [5]) | Compound
> 340 | 7.5 | > 340 | – | – | CCCCCOC(=O)N1CCN(C(=O)[C@H](CCC(=O)O)NC(=O)c2cc(N3CCC(C)CC3)nc(-c3ccccc3)n2)CC1
> 340 | 4.1 | > 340 | 0.5 | 2.3 | CCCCCOC(=O)N1CCN(C(=O)[C@H](CCC(=O)O)NC(=O)c2cc(NCC3CCNC3)nc(-c3ccccc3)n2)CC1 (stereo not given in full)
> 340 | 2.3 | > 340 | 0.3 | 1.5 | CCCCCOC(=O)N1CCN(C(=O)[C@H](CCC(=O)O)NC(=O)c2cc(N3CCN(CCOC)CC3)nc(-c3ccccc3)n2)CC1
> 340 | 19 | > 340 | 0.8 | 2.8 | CCCCOC(=O)N1CCN(C(=O)[C@H](CCC(=O)O)NC(=O)c2cc(OC3CCN(C(C)C)CC3)nc(-c3ccccc3)n2)CC1
> 340 | 2.8 | > 340 | 0.1 | 0.4 | CCCCCOC(=O)N1CCN(C(=O)[C@H](CCC(=O)O)NC(=O)c2cc(N3CCC(CCN(C)C)CC3)nc(-c3ccccc3)n2)CC1
> 340 | 2 | > 340 | 0.3 | 1.4 | CCCCCOC(=O)N1CCN(C(=O)[C@H](CCC(=O)O)NC(=O)c2cc(N3CCNCC3)nc(-c3ccccc3)n2)CC1
> 340 | 0.83 | > 340 | 0.04 | 0.3 | CCCCCOC(=O)N1CCN(C(=O)[C@H](CCC(=O)O)NC(=O)c2cc(N3CCC(C(=O)N4CCC4)CC3)nc(-c3ccccc3)n2)CC1
> 340 | 1.3 | > 340 | 0.2 | 1.1 | CCCCOC(=O)N1CCN(C(=O)[C@H](CCC(=O)O)NC(=O)c2cc(N3CCC(C(=O)N(C)C)CC3)nc(-c3ccccc3)n2)CC1
> 340 | 9.4 | > 340 | 0.9 | 3.5 | CCCCCOC(=O)N1CCN(C(=O)[C@H](CCC(=O)O)NC(=O)c2cc(NC3CCN(C(C)C)CC3)nc(-c3ccccc3)n2)CC1
> 340 | 2.2 | > 340 | 0.1 | 0.7 | CCCCCOC(=O)N1CCN(C(=O)[C@H](CCC(=O)O)NC(=O)c2cc(N3CCC(CNCC)CC3)nc(-c3ccccc3)n2)CC1
> 340 | 2 | > 340 | 0.5 | 2.1 | CCCCOC(=O)N1CCN(C(=O)[C@H](CCC(=O)O)NC(=O)c2cc(N3CCC(CCOC)CC3)nc(-c3ccccc3)n2)CC1
> 340 | 0.61 | > 340 | 0.2 | 0.8 | CCCCCOC(=O)N1CCN(C(=O)[C@H](CCC(=O)O)NC(=O)c2cc(N3CCC(CN(CC)CC)CC3)nc(-c3ccccc3)n2)CC1
> 340 | 0.69 | > 340 | 0.2 | 0.5 | CCCCCOC(=O)N1CCN(C(=O)[C@H](CCC(=O)O)NC(=O)c2cc(N3CCC(N)CC3)nc(-c3ccccc3)n2)CC1
> 340 | 7.4 | > 340 | – | – | CCCCCOC(=O)N1CCN(C(=O)[C@H](CCC(=O)O)NC(=O)c2nc(-c3ccccc3)cc(N3CCC(OC)CC3)n2)CC1
> 340 | 35 | > 340 | – | – | CCCCCOC(=O)N1CCN(C(=O)[C@H](CCC(=O)O)NC(=O)c2nc(NC3CCN(C(C)C)CC3)cc(-c3ccccc3)n2)CC1
